Screens deposited in PubChem by several laboratories.
Compounds with a hit are over-represented: about 1.9% of the library has one in this group of screens.
ARFGAP1 inh – inhibits rat ARF GTPase activating protein 1; Q62848; Arfgap1-stimulated ARF1 GTP hydrolysis, GDP FP detection; inhibition, % at 16.5 µM; 360,000 compounds, 0.26% hits; AID 651572;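 active = inhibition above a per-plate limit, mean inhibition of low control wells plus 3 SD, cut at about 25% in these data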;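 note: 0% = DMSO wells with enzyme and 100% = wells lacking Arfgap1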
Target sequence (Q62848 1-136 limits assumed): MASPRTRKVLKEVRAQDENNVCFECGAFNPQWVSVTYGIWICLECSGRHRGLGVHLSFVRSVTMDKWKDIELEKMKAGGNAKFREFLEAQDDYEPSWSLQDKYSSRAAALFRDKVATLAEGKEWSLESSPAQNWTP
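Assay system: purified rat His6-Arfgap1 residues 1-136 (GAP domain); Reagent: human Δ17 ARF1 bound to GTP; Dosing: 16.5 µM single point, 1.26% DMSO; Times: GTP hydrolysis reaction 2 h at 25 °C; Signal: FP, GDP Alexa 633 tracer displaced from anti-GDP antibody, 620/688 nm; Measure: % inhibition from polarization.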
Efflux pump inh – antifungal efflux pump inhibition, Nile Red retention | S. cerevisiae Candida pump triplex | 330,000 compounds, 0.44% hits | AID 485275 | inhibition, % at 10 µM;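 active = plate passing quality check with inhibition over a set limit, or well fluorescence over plate mean plus 4 SD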;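 note: Nile Red retained in pooled yeast measured as flow cytometry median fluorescence; 0% = buffer negative control and 100% = Enniatin B positive control; higher means more Nile Red kept so more efflux inhibition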
Rtt109 HAT inh – C. albicans Rtt109 histone acetyltransferase inhibition. inhibition, % at 34.9 µM. AID 540336. purified Rtt109/Vps75, ThioGlo CoA-SH fluorescence, 4 h. 330,000 compounds, 0.16% hits;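 active = inhibition of at least 50% in every replicate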
ASAP1 inh – ASAP1 ArfGAP inhibition | Q9ULH1 | ASAP1-stimulated ARF1 GTP hydrolysis, GDP FP detection | inhibition, % at 16.5 µM | 360,000 compounds, 0.19% hits; in the data active = inhibition above about 25%;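 note: 0% = vehicle with enzyme and substrate and 100% = no enzyme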
Target sequence (Q9ULH1 325-724 limits assumed): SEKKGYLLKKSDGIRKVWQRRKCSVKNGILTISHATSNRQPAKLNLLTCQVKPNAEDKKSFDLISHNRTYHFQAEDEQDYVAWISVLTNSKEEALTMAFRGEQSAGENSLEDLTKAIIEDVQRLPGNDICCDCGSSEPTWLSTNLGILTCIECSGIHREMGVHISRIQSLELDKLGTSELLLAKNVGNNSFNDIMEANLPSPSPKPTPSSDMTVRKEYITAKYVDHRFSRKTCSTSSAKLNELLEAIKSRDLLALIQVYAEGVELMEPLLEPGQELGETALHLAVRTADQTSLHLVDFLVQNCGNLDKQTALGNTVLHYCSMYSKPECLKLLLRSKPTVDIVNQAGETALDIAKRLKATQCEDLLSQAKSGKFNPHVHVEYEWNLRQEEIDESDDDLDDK
FGF22 binding – binders of recombinant human FGF22 by thermal shift; AID 651658; 340,000 compounds, 1.5% hits; Q9HCT0; SYPRO orange fluorescence; percent of sucrose octasulfate shift, DMSO zero; activity (Tm shift, normalised), % at 9.99 µM;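 active = mean Tm shift, scaled 0 neutral to 100 positive control, at about 1.3% or above, every replicate too, limit read from the data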
ARFGAP1 confirm – rat ARFGAP1 inhibition, confirmed; shares compounds with ARFGAP1 inh; ARFGAP1-stimulated ARF1 GTP hydrolysis, GDP tracer FP; inhibition, % at 16.5 µM; 890 compounds, 30% hits;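 active = average inhibition over triplicates above the hit cutoff set in the earlier primary screen, cut at about 25% in these data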;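 note: 0% = Arfgap1 plus ARF1-GTP with DMSO and 100% = wells lacking Arfgap1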
An asterisk follows results filed as active; . = no result given.

SMILES	ARFGAP1 inh	Efflux pump inh	Rtt109 HAT inh	ASAP1 inh	FGF22 binding	ARFGAP1 confirm
O=C(CCC(=O)OCC(=O)c1cccc([N+](=O)[O-])c1)Nc1cccc(Cl)c1Cl	0	0	-6	-4	.	.
COc1ccc(S(=O)(=O)Nc2cc(Sc3ncn[nH]3)c(O)c3ccccc23)cc1	-4	.	.	18	.	.
COc1cccc(NC(=O)N2CCN(S(C)(=O)=O)CC2)c1	4	0	-3	1	0	.
C=C(C)CC1(NC(C)c2ccccc2)CCCCC1 (stereo unspecified)	31*	0	1	12	0	-1
O=C(CN(CCc1ccccc1)C(=O)c1csnn1)NCc1ccc(F)cc1	27*	0	-7	-8	0	2
Cc1ccsc1C(=O)OCC(=O)N1CCOCC1	35*	0	1	-16	.	-5
O=C(O)c1ccc(NC(=O)c2cn(-c3ccccc3)nc2-c2ccccc2)cc1	7	0	4	-2	.	.
CN(C)S(=O)(=O)c1ccc(C(=O)OCc2ccc(C#N)cc2)cc1	-3	0	-10	5	.	.
CCCOC(=O)c1ccc(Oc2cn[nH]c2-c2ccc(OC)cc2O)cc1	30*	0	0	12	.	21
CCCNC(=O)Cn1cnc2sc(C(=O)N3CCN(c4ccc(F)cc4)CC3)c(C)c2c1=O	26*	0	-6	6	.	4
O=[N+]([O-])c1cc(C(F)(F)F)cc([N+](=O)[O-])c1Sc1n[nH]c(C(F)(F)F)n1	29*	0	-5	13	0	-11
CCCCCCn1cc(C(=O)OCC)c(=O)c2cc(F)c(F)cc21	18	0	5	1	0	.
COc1ccc(-c2[nH]ncc2/C=N/NC(=O)c2cccc([N+](=O)[O-])c2)cc1OC	26*	0	0	22	0	52*
COc1ccc(-n2c(SCCNCCO)nc3sc4c(c3c2=O)CCCC4)cc1	32*	0	19	9	0	22
O=C(C[C@@H]1CC[C@H](NC(=O)Nc2ccccc2)[C@H](CO)O1)NCc1cccc(F)c1	.	.	.	.	0	.
COc1cccc(C(=O)Cn2c(Br)nc3c2c(=O)n(C)c(=O)n3C)c1	28*	0	4	0	.	5
Cc1ccsc1C1NC(=O)c2c(sc3c2CCN(C)C3)N1 (stereo unspecified)	12	0	-6	-8	0	.
Cc1ccc2nc(SCC(=O)c3ccc(Cl)cc3)nc(=O)n2c1	27*	0	1	16	0	50*
Fc1ccc(Nc2ccnc(Nc3ccc(F)cc3)n2)cc1	25*	0	1	7	0	24
Cc1ccc(NC(=O)CCC(=O)NCCO)cc1	0	0	-2	-1	.	.
c1cc(-c2cnc3cccnn23)c2cccnc2c1	3	.	.	-2	0	.
COc1ccc(-c2csc(NC(=O)CN3C(=O)NC4(CCCC4)C3=O)n2)cc1OC	27*	0	-6	-7	0	4
C[C@@H]1CN([C@@H](C)CO)C(=O)c2cccc(N(C)C)c2O[C@H]1CN(C)Cc1ccc(C(=O)Nc2ccccc2N)cc1	.	.	.	.	0	.
CCCOc1ccc(-c2cc(C(=O)NCC3CCCO3)c3ccccc3n2)cc1 (stereo unspecified)	27*	0	-3	-22	0	7
O=C(O)C1=C[C@@H](O)[C@@H](O)[C@H](O)C1	36*	.	0	2	0	-2
SMILES	ARFGAP1 inh	Efflux pump inh	Rtt109 HAT inh	ASAP1 inh	FGF22 binding	ARFGAP1 confirm
O=C(CSc1ncn[nH]1)NCc1ccccc1Cl	25*	0	8	-3	0	-2
CC1(C)CC(=O)C=C(NCCN2CCN(C(=O)Nc3ccc(Cl)cc3)CC2)C1	33*	0	-11	-13	.	-2
COc1cc2oc3ccc(C#Cc4ccc(N)cc4)cc3c(=O)c2cc1OC	15	0	12	16	0	.
COc1cc(CC(NC(C)=O)C(=O)NC2CCN(c3nc(C)cc(C)c3C#N)CC2)cc(OC)c1 (stereo unspecified)	11	0	.	-12	.	.
CC1CCCC(C)N1C(=O)Cn1nnc(-c2ccccc2)n1 (stereo unspecified)	22	0	-1	3	0	.
Cc1cc(=O)c2ccccc2n1CC(=O)NCc1ccccc1	-9	0	-8	7	.	.
COc1ccc(NC(=O)c2cc(-c3ccccc3O)n[nH]2)cc1Cl	27*	0	-6	7	0	7
CN(Cc1ccccc1)C(=O)CN1CCN(S(=O)(=O)c2ccccc2F)CC1	36*	.	.	-2	0	5
CCOC(=O)C1CCCN(S(=O)(=O)NC[C@H]2O[C@@H](n3cnc4c(N)ncnc43)[C@H](O)[C@@H]2O)C1 (stereo partly specified)	-4	0	-21	14	0	.
COc1ccc(CCNC(=S)N2CCN(S(=O)(=O)c3ccc(C)cc3)CC2)cc1	27*	0	-2	5	0	4
O=C(N/N=C/c1ccccc1)c1[nH]ncc1Br	28*	0	-3	4	43	3
Cc1ccccc1Cn1c(C(C)O)nc2ccccc21 (stereo unspecified)	-4	0	-5	0	.	.
OCC1(Cc2cccc(F)c2)CCN(Cc2ccc3cccc(F)c3n2)CC1	25*	0	7	3	0	2
COc1ccc(NC(=O)c2cc(-c3cc(Cl)ccc3OC)n[nH]2)c(OC)c1	-1	.	.	17	0	.
COCC(=O)N(C)C[C@H]1Oc2ncc(C#C[C@H](C)O)cc2C(=O)N([C@@H](C)CO)C[C@H]1C	0	.	.	2	0	.
COCC(=O)N1CCCc2ccccc21	11	0	2	-10	.	.
Cc1sc2nc(SCC(=O)N(CCO)CCO)nc(N)c2c1C	28*	0	-5	8	.	-1
Cc1ccc(-n2ncc(C#N)c2/N=C/N(C)C)cc1	15	0	-2	-1	.	.
C/C(CC(=O)NCc1ccco1)=N\NC(=O)COc1ccc(Cl)cc1Cl	-9	0	-1	0	0	.
C/C(=N\N1C(=O)c2ccccc2NC1c1ccccc1)c1ccccc1O (stereo unspecified)	27*	0	-6	-7	0	-1
CCOc1ccc2oc(C(=O)OCC(=O)N3CC(C)OC(C)C3)c(C)c2c1 (stereo unspecified)	26*	0	-3	18	1	33*
Cc1nnc(SCC(=O)NC2CCS(=O)(=O)C2)n1Cc1ccccc1 (stereo unspecified)	6	0	-5	-6	0	.
CN1/C(=C/C2CC(=O)NC2=O)C(C)(C)c2ccccc21 (stereo unspecified)	31*	0	-11	0	.	-5
